Assays:
[1] = Displacement of [3H]DTG from sigma2 receptor in Sprague-Dawley rat liver membrane after 90 mins by liquid scintillation counting in presence of pentazocine; type: cell membranes
Method in brief: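 Sigma-2 assay: rat liver membranes (male Sprague-Dawley) with [3H]DTG (Kd 22.3 nM) plus pentazocine to mask sigma-1. Displacers at 1.0×10^-10–10^-5 M in 50 mM Tris-HCl pH 7.8, quadruplicate. Incubated 37 °C for 90 min, then filtered and scintillation counted. Three independent experiments; Ki via IC50/(1 + C/Kd).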

[2] = target: Sigma non-opioid intracellular receptor 1 (Rattus norvegicus, UniProt Q9R0C9); assay: Displacement of (+)-[3H]pentazocine from sigma1 receptor in Sprague-Dawley rat cerebral membrane after 90 mins by liquid scintillation counting
[3] = target: T1, Vesicular acetylcholine transporter (Rattus norvegicus, UniProt Q62666); assay: Binding affinity to VAChT in rat cerebral membrane; type: cell membranes
T1 sequence (Q62666 whole entry): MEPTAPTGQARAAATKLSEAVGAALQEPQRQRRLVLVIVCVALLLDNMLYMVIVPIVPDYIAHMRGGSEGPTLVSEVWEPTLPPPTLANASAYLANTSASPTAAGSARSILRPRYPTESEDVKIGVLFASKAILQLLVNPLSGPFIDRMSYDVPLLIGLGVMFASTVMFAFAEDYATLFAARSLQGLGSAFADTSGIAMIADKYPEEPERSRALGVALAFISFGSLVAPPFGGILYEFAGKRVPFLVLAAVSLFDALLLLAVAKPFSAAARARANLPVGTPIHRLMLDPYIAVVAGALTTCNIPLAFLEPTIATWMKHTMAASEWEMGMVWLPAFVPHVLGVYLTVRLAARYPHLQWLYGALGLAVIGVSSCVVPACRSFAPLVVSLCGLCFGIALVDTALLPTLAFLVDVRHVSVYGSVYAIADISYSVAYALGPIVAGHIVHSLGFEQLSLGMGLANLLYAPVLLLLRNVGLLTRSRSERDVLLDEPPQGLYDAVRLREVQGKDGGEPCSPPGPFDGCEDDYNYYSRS

[4] = target: T1, Vesicular acetylcholine transporter; assay: Displacement of [125I]O-iodo-trans-decalinvesamicol from VAChT in Sprague-Dawley rat cerebral membrane after 1 hr by gamma counting
Method in brief: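 Male Sprague-Dawley cerebral membranes were incubated with 5 nM radioiodinated tracer and each ligand at 10^-10–10^-5 M in 50 mM Tris-HCl pH 7.8, quadruplicate. Nonspecific binding was taken with excess unlabelled ligand. Incubation was 37 °C for 1 h, then ice quench, PEI-soaked filter harvest and gamma counting.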

[5] = target: T1, Vesicular acetylcholine transporter; assay: Displacement of (-)-[3H]vesamicol from VAChT in Sprague-Dawley rat cerebral membrane after 60 mins by liquid scintillation counting in presence of DTG
[6] = target: T1, Vesicular acetylcholine transporter; assay: Binding affinity to VAChT in Sprague-Dawley rat cerebral membrane after 1 hr by gamma counting in presence of haloperidol
Method in brief: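 Saturation binding of [¹²⁵I]-labelled radioligand (0.1–10 nM) to cerebral membranes from male 8-week Sprague-Dawley rats (sucrose homogenate, differential centrifugation), with 100 nM haloperidol masking σ receptors. Incubated in 50 mM Tris–HCl pH 7.8 for 1 h at 37 °C, in quadruplicate. Filtered and washed, then gamma counted. Specific binding is total minus nonspecific; Kd and Bmax come from the saturation curve and Scatchard plot.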

[7] = n-octanol-water partition coefficient, log P at 0.51 MBq after 5 mins by gamma counting; type: physicochemical
Method in brief: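 Tracer (0.51 MBq) partitioned between n-octanol and 0.1 M phosphate buffer pH 7.4 (n = 4). Vortexed 5 min at room temperature, then centrifuged 10 min at 2000g. Four samples per layer were gamma counted. logP = log10(octanol/aqueous radioactivity). Three independent experiments.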

Brain = assay: Drug uptake in Sprague-Dawley rat brain at 185 kBq, iv at 10 mins by gamma counting; type: ADME, organism-based; conditions: in vivo
Method in brief: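 Male Sprague-Dawley rats (8 weeks, 250–300 g, n = 4) got radioiodinated tracer, 185 kBq, by tail-vein injection. Sacrificed at 10 min. Whole brains were weighed and gamma counted, expressed as %ID/g.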

Sequence of Sigma non-opioid intracellular receptor 1 (Q9R0C9 whole entry): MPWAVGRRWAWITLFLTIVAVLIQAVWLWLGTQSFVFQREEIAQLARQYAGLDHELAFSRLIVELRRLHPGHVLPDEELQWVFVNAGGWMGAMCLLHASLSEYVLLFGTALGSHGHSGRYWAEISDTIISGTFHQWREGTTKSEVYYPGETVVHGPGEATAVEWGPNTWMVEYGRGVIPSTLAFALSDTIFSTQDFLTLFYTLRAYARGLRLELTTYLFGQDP

Structure (SMILES): OC1C[C@@H]2CCCC[C@H]2CC1N1CCC(c2ccccc2)CC1 (relative stereo)
- Ki [1]: 68.3 nM
- Ki [2]: 74.1 nM

Structure (SMILES): O[C@@H]1CCCCC1N1CCC(c2ccccc2[125I])CC1 (some centres not stated)
- Kd [3]: 17.4 nM

Structure (SMILES): O=C(CCCN1CCC2(CC1)C(=O)NCN2c1ccccc1)c1ccc(F)cc1 [SPIPERONE]
- Ki [4]: 1030 nM

Structure (SMILES): Cc1ccccc1NC(=N)Nc1ccccc1C [DITOLYLGUANIDINE]
- Ki [4]: 1130 nM
- Ki [1]: 31.7 nM

Structure (SMILES): NC[C@H](O)c1ccc(O)c(O)c1 [NOREPINEPHRINE]
- Ki [4]: > 10000 nM

Structure (SMILES): O=C(c1ccc(F)cc1)C1CCN(CCn2c(=O)[nH]c3ccccc3c2=O)CC1 [KETANSERIN]
- Ki [4]: > 10000 nM

Structure (SMILES): CC(C)=CCN1CC[C@]2(C)c3cc(O)ccc3C[C@H]1[C@H]2C [(+)-PENTAZOCINE]
- Ki [4]: > 10000 nM

Structure (SMILES): OC1C[C@@H]2CCCC[C@H]2CC1N1CCC(c2ccccc2Br)CC1 (relative stereo)
- Ki [4]: 9.3 nM
- Ki [1]: 138 nM
- Ki [2]: 151 nM
- Ki [5]: 13.8 nM

Structure (SMILES): OC1CCCCC1N1CCC(c2ccccc2)CC1 (configuration not stated)
- Ki [1]: 86.7 nM

Structure (SMILES): OC1C[C@@H]2CCCC[C@H]2CC1N1CCC(c2ccccc2[125I])CC1 (relative stereo)
- Kd [6]: 1.73 nM
- logP at 5 min [7]: 2.46
- Drug uptake (Brain): 0.45 % ID/g

Structure (SMILES): OC1C[C@@H]2CCCC[C@H]2CC1N1CCC(c2ccccc2I)CC1 (relative stereo)
- Ki [4]: 28.6 nM
- Ki [1]: 119 nM
- Ki [2]: 242 nM
- Ki [5]: 20.5 nM

Structure (SMILES): O=C(CCCN1CCC(O)(c2ccc(Cl)cc2)CC1)c1ccc(F)cc1 [HALOPERIDOL]
- Ki [1]: 51.6 nM
